Results from different studies.
Each line is one published result; the experiments were not run side by side.
Observed: cell growth or viability

C=C1CC[C@@H]2[C@](C)(CO)[C@H](O)CC[C@@]2(C)[C@@H]1C/C=C1/C(=O)OC[C@H]1O — IC50 (SW480; MTT; 72 h): 4170 nM
Cc1n[nH]c2ccc3nc(-c4ccc(C(=O)NCCN(C)C)cc4)c4c(c3c12)CCCC4 — GI50 (Kasumi 1; 72 h): 148 nM
COc1cccc2c1C(=O)c1c(O)c3c(c(O)c1C2=O)C[C@@](O)(C(=O)CO)C[C@@H]3O[C@H]1C[C@H](N)[C@H](O)[C@H](C)O1 — IC50 (SW480; MTT; 72 h): 90 nM
Cc1nc(NC(=O)N2CCC[C@H]2C(N)=O)sc1-c1ccnc(C(C)(C)C(F)(F)F)c1 — EC50 (HGC-27; ATP luminescence; 5 days): 20100 nM
CCN(CC)c1ccc(C=NNC(=O)CSc2nc3ccccc3c(=O)n2Cc2ccc(S(N)(=O)=O)cc2)c(O)c1 — GI50 (NCI/ADR-RES; SRB): > 100000 nM
NNc1nc2c(Cl)cc(Cl)cc2c(=O)n1-c1ccc(F)cc1 — IC50 (SW480; MTT; 48 h): 52000 nM
Cc1n[nH]c2ccc3nc(-c4ccc(C(=O)NCCN(C)C)cc4F)c4c(c3c12)CCCCC4 — GI50 (Kasumi 1; 72 h): 397 nM
C[C@H](Nc1ccc2c(c1)OCCn1cc(N3C(=O)OC[C@H]3C(F)F)nc1-2)C(N)=O — EC50 (HGC-27; ATP luminescence; 5 days): 120 nM
Cc1nc(Nc2ncc(C(=O)Nc3c(C)cccc3Cl)s2)cc(N2CC[C@H](O)C2)n1 — inhibition (Toledo; ATP luminescence; 10 µM; 72 h): 50%
